# Measured values reported in article PMC6980386 (Traffic (Copenhagen, Denmark), 2019).
# Tests used:
# FL huCD4 V28A = FL huCD4 V28A (Homo sapiens, UniProt P01730, V28A); test: CADA down-modulation of cellular huCD4; assay type: cell-based
# Outline: (§1)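 HEK293T cells, seeded overnight in DMEM with 10% serum, 1 mM sodium pyruvate and 0.075% NaHCO₃, were lipofected with full-length human CD4 (WT or mutant). Test compound in DMSO was added 6 h post-transfection as 1:5 serial dilutions (50–0.016 μM) for 48 h. Surface CD4 was stained with FITC/APC anti-CD4 (SK3) and read by flow cytometry. IC50 is 50% of the untreated signal, from four-parameter fits of ≥3 replicate experiments. FC is mutant/WT mean IC50.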
# [1] = biological target: truncated huCD4 D1D2 Q15A;P20A (Homo sapiens, UniProt P01730, P20A/Q15A); test: Cell-free in vitro translation and translocation; assay type: biochemical
# Outline: (§2)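 Truncated huCD4 D1D2 (lacking glycosylation sites and membrane anchor) was made by PCR and transcribed with T7. Proteinase K protection ran 30 min on ice and was quenched with PMSF. Products were separated by SDS-PAGE and imaged by phosphor imaging. The SP-cleaved band was normalised to the matching control. Data are from 2–5 independent experiments, compared with WT by Welch t test.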
# [2] = biological target: truncated huCD4 D1D2 L12A (Homo sapiens, UniProt P01730, L12A); test: Cell-free in vitro translation and translocation; assay type: biochemical; settings: 15 μM CADA
# Outline: as §2
# huCD4_1–32-YFP L11A = huCD4_1–32-YFP L11A (Homo sapiens, UniProt P01730, L11A); test: CADA inhibition of huCD4_1–32-YFP secretion; assay type: cell-based
# Outline: (§3)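 HEK293T cells were grown in DMEM with 10% FBS and 10 mM HEPES, seeded and left to adhere overnight, then transiently transfected with plasmid by Lipofectamine. Test compound was added 6 h after transfection as a 1:5 serial dilution (50 to 0.016 μM) for 48 h. Secreted YFP in the supernatant was captured on GFP-Trap magnetic beads for 1 h, washed with PBS and measured by flow cytometry. IC50 is the concentration that halves the signal relative to the untreated control, taken from a four-parameter fit of at least three replicate experiments. FC is the mutant mean IC50 divided by the WT mean IC50.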
# FL huCD4 T23A = FL huCD4 T23A (Homo sapiens, UniProt P01730, T23A); test: CADA down-modulation of cellular huCD4; assay type: cell-based
# Outline: as §1
# FL huCD4 R8A = FL huCD4 R8A (Homo sapiens, UniProt P01730, R8A); test: CADA down-modulation of cellular huCD4; assay type: cell-based; settings: read-out: Cellular huCD4 IC50 (μM) Mean, HEK293T, CADA 48h
# Outline: as §1
# huCD4_1–32-YFP F7A = huCD4_1–32-YFP F7A (Homo sapiens, UniProt P01730, F7A); test: CADA inhibition of huCD4_1–32-YFP secretion; assay type: cell-based
# Outline: (§4)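 HEK293T cells were lipofected with human CD4 residues 1–32 fused to the N-terminus of YFP (secreted, no membrane anchor). Test compound was added 6 h post-transfection as 1:5 serial dilutions (50–0.016 μM) for 48 h. Supernatant was captured on GFP-Trap magnetic beads for 1 h, washed in PBS, and YFP was read by flow cytometry. IC50 is 50% of the untreated control, from four-parameter fits of ≥3 replicate experiments. FC is mutant/WT mean IC50.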
# FL huCD4 V5A = FL huCD4 V5A (Homo sapiens, UniProt P01730, V5A); test: CADA down-modulation of cellular huCD4; assay type: cell-based
# Outline: as §1
# huCD4_1–32-YFP A22V = huCD4_1–32-YFP A22V (Homo sapiens, UniProt P01730, A22V); test: CADA inhibition of huCD4_1–32-YFP secretion; assay type: cell-based
# Outline: as §4
# huCD4_1–32-YFP K32A = huCD4_1–32-YFP K32A (Homo sapiens, UniProt P01730, K32A); test: CADA inhibition of huCD4_1–32-YFP secretion; assay type: cell-based; settings: read-out: Secreted YFP IC50 (μM) Mean, HEK293T, CADA 48h
# Outline: as §3
# sortilin = settings: second substrate, proteomic study; cited from earlier work
# FL huCD4 K27A = FL huCD4 K27A (Homo sapiens, UniProt P01730, K27A); test: CADA down-modulation of cellular huCD4; assay type: cell-based
# Outline: as §1
# huCD4_1–32-YFP T23A = huCD4_1–32-YFP T23A (Homo sapiens, UniProt P01730, T23A); test: CADA inhibition of huCD4_1–32-YFP secretion; assay type: cell-based
# Outline: as §3
# FL huCD4 V29A = FL huCD4 V29A (Homo sapiens, UniProt P01730, V29A); test: CADA down-modulation of cellular huCD4; assay type: cell-based
# Outline: as §1
# FL huCD4 A22V = FL huCD4 A22V (Homo sapiens, UniProt P01730, A22V); test: CADA down-modulation of cellular huCD4; assay type: cell-based
# Outline: as §1
# FL huCD4 P20G = FL huCD4 P20G (Homo sapiens, UniProt P01730, P20G); test: CADA down-modulation of cellular huCD4; assay type: cell-based; settings: HEK293T, 48h
# Outline: as §1
# FL huCD4 K33A = FL huCD4 K33A (Homo sapiens, UniProt P01730, K33A); test: CADA down-modulation of cellular huCD4; assay type: cell-based; settings: HEK293T, 48h
# Outline: as §1
# FL huCD4 L12A = FL huCD4 L12A (Homo sapiens, UniProt P01730, L12A); test: CADA down-modulation of cellular huCD4; assay type: cell-based
# Outline: as §1
# FL huCD4 P6A = FL huCD4 P6A (Homo sapiens, UniProt P01730, P6A); test: CADA down-modulation of cellular huCD4; assay type: cell-based
# Outline: as §1
# FL huCD4 K26R = FL huCD4 K26R (Homo sapiens, UniProt P01730, K26R); test: CADA down-modulation of cellular huCD4; assay type: cell-based; settings: HEK293T, 48h
# Outline: as §1
# FL huCD4 V13L;A17L = FL huCD4 V13L;A17L (Homo sapiens, UniProt P01730, A17L/V13L); test: CADA down-modulation of cellular huCD4; assay type: cell-based; settings: HEK293T, 48h
# Outline: as §1
# FL huCD4 L18A = FL huCD4 L18A (Homo sapiens, UniProt P01730, L18A); test: CADA down-modulation of cellular huCD4; assay type: cell-based
# Outline: as §1
# [3] = biological target: truncated huCD4 D1D2 A17V (Homo sapiens, UniProt P01730, A17V); test: Cell-free in vitro translation and translocation; assay type: biochemical; settings: 15 μM CADA
# Outline: as §2
# [4] = + less, − more sensitive to CADA
# [5] = read-out: Cellular huCD4 IC50 (μM) Mean, HEK293T, CADA 48h
# [6] = read-out: Secreted YFP IC50 (μM) Mean, HEK293T, CADA 48h
compound,measurement,setting,value
"C=C1CN(S(=O)(=O)c2ccc(C)cc2)CCCN(Cc2ccccc2)CCCN(S(=O)(=O)c2ccc(C)cc2)C1 [CADA, Cyclotriazadisulfonamide]",Cellular huCD4 FC (fold change of mean IC50 relative to WT),FL huCD4 V28A; [4],1.00
same,IC50,FL huCD4 V28A; [5],0.54 µM
same,inhibitory effect of CADA on protein translocation compared to WT,[1]; 15 μM CADA,responded significantly less to CADA
same,effect of CADA on co-translational translocation,[1]; increasing doses of CADA,full resistance to CADA
same,sensitivity of translocation towards CADA compared to WT,[2],higher sensitivity towards CADA
same,Secreted YFP FC (fold change of mean IC50 relative to WT),huCD4_1–32-YFP L11A; [4],−3.3
same,IC50,huCD4_1–32-YFP L11A; [6],0.38 µM
same,Cellular huCD4 FC (fold change of mean IC50 relative to WT),FL huCD4 T23A; [4],+1.6
same,IC50,FL huCD4 T23A; [5],0.87 µM
same,IC50,FL huCD4 R8A,4.2 µM
same,Secreted YFP FC (fold change of mean IC50 relative to WT),huCD4_1–32-YFP F7A; [4],−2.8
same,IC50,huCD4_1–32-YFP F7A; [6],0.46 µM
same,Cellular huCD4 FC (fold change of mean IC50 relative to WT),FL huCD4 V5A; [4],−1.9
same,IC50,FL huCD4 V5A; [5],0.29 µM
same,Secreted YFP FC (fold change of mean IC50 relative to WT),huCD4_1–32-YFP A22V; [4],+1.2
same,IC50,huCD4_1–32-YFP A22V; [6],1.58 µM
same,IC50,huCD4_1–32-YFP K32A,17.6 µM
same,susceptibility of sortilin to CADA,sortilin,lower susceptibility to the compound as compared to huCD4
same,Cellular huCD4 FC (fold change of mean IC50 relative to WT),FL huCD4 K27A; [4],+2.4
same,IC50,FL huCD4 K27A; [5],1.3 µM
same,Secreted YFP FC (fold change of mean IC50 relative to WT),huCD4_1–32-YFP T23A; [4],+1.9
same,IC50,huCD4_1–32-YFP T23A; [6],2.36 µM
same,Cellular huCD4 FC (fold change of mean IC50 relative to WT),FL huCD4 V29A; [4],+1.2
same,IC50,FL huCD4 V29A; [5],0.63 µM
same,Cellular huCD4 FC (fold change of mean IC50 relative to WT),FL huCD4 A22V; [4],+1.5
same,IC50,FL huCD4 A22V; [5],0.79 µM
same,sensitivity to CADA,FL huCD4 P20G,fully restored CADA sensitivity
same,IC50,FL huCD4 K33A,> 50000 nM
same,enhanced CADA sensitivity relative to WT,FL huCD4 L12A,8 fold
same,Cellular huCD4 FC (fold change of mean IC50 relative to WT),FL huCD4 L12A; [4],−7.7
same,IC50,FL huCD4 L12A; [5],0.07 µM
same,Cellular huCD4 FC (fold change of mean IC50 relative to WT),FL huCD4 P6A; [4],+1.8
same,IC50,FL huCD4 P6A; [5],0.96 µM
same,sensitivity to CADA,FL huCD4 K26R,kept full sensitivity to CADA
same,sensitivity to CADA,FL huCD4 V13L;A17L,nearly full resistance to CADA
same,Cellular huCD4 FC (fold change of mean IC50 relative to WT),FL huCD4 L18A; [4],−5.4
same,IC50,FL huCD4 L18A; [5],0.1 µM
same,inhibitory effect of CADA on protein translocation compared to WT,[3],significantly reduced
